# Source: ChEMBL document CHEMBL5058577, “EUbOPEN Chemogenomics Library 2 (Multiplex)” (2022)
# Test system: U2OS
# Experiment: Multiplex assay against U2OS
# Format: toxicity, cell-based
# Conditions: human
# Procedure, shortened: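 Compound was added to live cells that had been stained at seeding with Hoechst33342, BioTracker Green Microtubule Cytoskeleton Dye, MitoTracker Red and Annexin V Alexa Fluor 680, and imaging followed on a CQ1 microscope at 37°C and 5% CO2. CellPathfinder machine-learning gating divided cells into Hoechst high-intensity objects or normal cells, normal cells into healthy, pyknosed or fragmented nuclei, and pyknosed cells into mitotic or apoptotic. Tubulin, mitochondrial-mass and membrane-permeability phenotypes are per cents of healthy-nucleus cells.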
# [1] = 12 h, 1 µM, compound concentration 1 uM, replicate 1
# [2] = 12 h, 1 µM, compound concentration 1 uM, replicate 2
# [3] = 12 h, 10 µM, compound concentration 10 uM, replicate 1
# [4] = 12 h, 10 µM, compound concentration 10 uM, replicate 2
# [5] = 24 h, 1 µM, compound concentration 1 uM, replicate 1
# [6] = 24 h, 1 µM, compound concentration 1 uM, replicate 2
# [7] = 24 h, 10 µM, compound concentration 10 uM, replicate 1
# [8] = 24 h, 10 µM, compound concentration 10 uM, replicate 2
# [9] = 48 h, 1 µM, compound concentration 1 uM, replicate 1
# [10] = 48 h, 1 µM, compound concentration 1 uM, replicate 2
# [11] = 48 h, 10 µM, compound concentration 10 uM, replicate 1
# [12] = 48 h, 10 µM, compound concentration 10 uM, replicate 2
smiles,measurement,setting,value
Cc1c(Cc2ccc3ccccc3n2)c2cc(F)ccc2n1CC(=O)O [TIMAPIPRANT],Population Apoptotic (%),[1],84%
same,Population Fragmented Nuclei (%),[1],21%
same,Population Healthy Nuclei (%),[1],69%
same,Population Hoechst High Intensity Objects (%),[1],2%
same,Population Membrane Permeable-Phenotype (%),[1],3%
same,Population Mitochondria Different-Phenotype (%),[1],1%
same,Population Mitotic Cells (%),[1],16%
same,Population Normal (%),[1],97%
same,Population Pyknosed Nuclei (%),[1],8%
same,Population Tubulin-Different-Phenotype (%),[1],1%
same,Total Cell Count,[1],298
same,Population Apoptotic (%),[2],83%
same,Population Fragmented Nuclei (%),[2],22%
same,Population Healthy Nuclei (%),[2],70%
same,Population Hoechst High Intensity Objects (%),[2],1%
same,Population Membrane Permeable-Phenotype (%),[2],4%
same,Population Mitochondria Different-Phenotype (%),[2],4%
same,Population Normal (%),[2],98%
same,Population Pyknosed Nuclei (%),[2],6%
same,Population Tubulin-Different-Phenotype (%),[2],3%
same,Total Cell Count,[2],94
same,Population Apoptotic (%),[3],75%
same,Population Fragmented Nuclei (%),[3],30%
same,Population Healthy Nuclei (%),[3],62%
same,Population Hoechst High Intensity Objects (%),[3],2%
same,Population Membrane Permeable-Phenotype (%),[3],4%
same,Population Mitochondria Different-Phenotype (%),[3],1%
same,Population Mitotic Cells (%),[3],25%
same,Population Normal (%),[3],97%
same,Population Pyknosed Nuclei (%),[3],6%
same,Population Tubulin-Different-Phenotype (%),[3],2%
same,Total Cell Count,[3],244
same,Population Apoptotic (%),[4],68%
same,Population Fragmented Nuclei (%),[4],12%
same,Population Healthy Nuclei (%),[4],75%
same,Population Hoechst High Intensity Objects (%),[4],0%
same,Population Membrane Permeable-Phenotype (%),[4],6%
same,Population Mitochondria Different-Phenotype (%),[4],3%
same,Population Mitotic Cells (%),[4],31%
same,Population Normal (%),[4],99%
same,Population Pyknosed Nuclei (%),[4],12%
same,Population Tubulin-Different-Phenotype (%),[4],3%
same,Total Cell Count,[4],132
same,Population Apoptotic (%),[5],96%
same,Population Fragmented Nuclei (%),[5],18%
same,Population Healthy Nuclei (%),[5],73%
same,Population Hoechst High Intensity Objects (%),[5],1%
same,Population Membrane Permeable-Phenotype (%),[5],6%
same,Population Mitochondria Different-Phenotype (%),[5],3%
same,Population Mitotic Cells (%),[5],3%
same,Population Normal (%),[5],98%
same,Population Pyknosed Nuclei (%),[5],7%
same,Population Tubulin-Different-Phenotype (%),[5],4%
same,Total Cell Count,[5],371
same,Population Apoptotic (%),[6],100%
same,Population Fragmented Nuclei (%),[6],19%
same,Population Membrane Permeable-Phenotype (%),[6],7%
same,Population Mitochondria Different-Phenotype (%),[6],2%
same,Population Mitotic Cells (%),[6],0%
same,Population Tubulin-Different-Phenotype (%),[6],3%
same,Total Cell Count,[6],117
same,Population Apoptotic (%),[7],94%
same,Population Fragmented Nuclei (%),[7],26%
same,Population Healthy Nuclei (%),[7],66%
same,Population Hoechst High Intensity Objects (%),[7],1%
same,Population Membrane Permeable-Phenotype (%),[7],6%
same,Population Mitochondria Different-Phenotype (%),[7],2%
same,Population Mitotic Cells (%),[7],5%
same,Population Normal (%),[7],98%
same,Population Pyknosed Nuclei (%),[7],6%
same,Population Tubulin-Different-Phenotype (%),[7],3%
same,Total Cell Count,[7],278
same,Population Apoptotic (%),[8],72%
same,Population Fragmented Nuclei (%),[8],18%
same,Population Healthy Nuclei (%),[8],74%
same,Population Hoechst High Intensity Objects (%),[8],0%
same,Population Membrane Permeable-Phenotype (%),[8],8%
same,Population Mitotic Cells (%),[8],27%
same,Population Normal (%),[8],100%
same,Population Pyknosed Nuclei (%),[8],7%
same,Total Cell Count,[8],152
same,Population Apoptotic (%),[9],88%
same,Population Fragmented Nuclei (%),[9],16%
same,Population Healthy Nuclei (%),[9],77%
same,Population Hoechst High Intensity Objects (%),[9],1%
same,Population Membrane Permeable-Phenotype (%),[9],4%
same,Population Mitochondria Different-Phenotype (%),[9],3%
same,Population Mitotic Cells (%),[9],11%
same,Population Normal (%),[9],98%
same,Population Pyknosed Nuclei (%),[9],6%
same,Population Tubulin-Different-Phenotype (%),[9],3%
same,Total Cell Count,[9],536
same,Population Apoptotic (%),[10],90%
same,Population Fragmented Nuclei (%),[10],22%
same,Population Healthy Nuclei (%),[10],71%
same,Population Hoechst High Intensity Objects (%),[10],2%
same,Population Membrane Permeable-Phenotype (%),[10],12%
same,Population Mitochondria Different-Phenotype (%),[10],5%
same,Population Mitotic Cells (%),[10],10%
same,Population Normal (%),[10],97%
same,Population Tubulin-Different-Phenotype (%),[10],6%
same,Total Cell Count,[10],168
same,Population Apoptotic (%),[11],100%
same,Population Fragmented Nuclei (%),[11],19%
same,Population Healthy Nuclei (%),[11],74%
same,Population Hoechst High Intensity Objects (%),[11],0%
same,Population Membrane Permeable-Phenotype (%),[11],3%
same,Population Mitochondria Different-Phenotype (%),[11],1%
same,Population Mitotic Cells (%),[11],0%
same,Population Normal (%),[11],99%
same,Population Pyknosed Nuclei (%),[11],6%
same,Population Tubulin-Different-Phenotype (%),[11],1%
same,Total Cell Count,[11],392
same,Population Apoptotic (%),[12],92%
same,Population Fragmented Nuclei (%),[12],13%
same,Population Healthy Nuclei (%),[12],80%
same,Population Hoechst High Intensity Objects (%),[12],2%
same,Population Membrane Permeable-Phenotype (%),[12],5%
same,Population Mitochondria Different-Phenotype (%),[12],3%
same,Population Mitotic Cells (%),[12],7%
same,Population Normal (%),[12],97%
same,Population Tubulin-Different-Phenotype (%),[12],3%
same,Total Cell Count,[12],204
CCCCCCNC(=O)Nc1ccc(S(=O)(=O)Nc2ccc(CCNC[C@H](O)COc3ccc(O)cc3)cc2)cc1 [L-755507],Population Apoptotic (%),[1],86%
same,Population Fragmented Nuclei (%),[1],22%
same,Population Healthy Nuclei (%),[1],67%
same,Population Hoechst High Intensity Objects (%),[1],4%
same,Population Membrane Permeable-Phenotype (%),[1],4%
same,Population Mitochondria Different-Phenotype (%),[1],4%
same,Population Mitotic Cells (%),[1],13%
same,Population Normal (%),[1],95%
same,Population Pyknosed Nuclei (%),[1],9%
same,Population Tubulin-Different-Phenotype (%),[1],4%
same,Total Cell Count,[1],231
same,Population Apoptotic (%),[2],100%
same,Population Fragmented Nuclei (%),[2],18%
same,Population Healthy Nuclei (%),[2],75%
same,Population Hoechst High Intensity Objects (%),[2],0%
same,Population Membrane Permeable-Phenotype (%),[2],10%
same,Population Mitochondria Different-Phenotype (%),[2],1%
same,Population Mitotic Cells (%),[2],0%
same,Population Normal (%),[2],99%
same,Population Pyknosed Nuclei (%),[2],5%
same,Population Tubulin-Different-Phenotype (%),[2],5%
same,Total Cell Count,[2],120
same,Population Apoptotic (%),[3],60%
same,Population Fragmented Nuclei (%),[3],31%
same,Population Healthy Nuclei (%),[3],59%
same,Population Hoechst High Intensity Objects (%),[3],3%
same,Population Membrane Permeable-Phenotype (%),[3],13%
same,Population Mitochondria Different-Phenotype (%),[3],11%
same,Population Mitotic Cells (%),[3],40%
same,Population Normal (%),[3],96%
same,Population Pyknosed Nuclei (%),[3],9%
same,Population Tubulin-Different-Phenotype (%),[3],10%
same,Total Cell Count,[3],282
same,Population Apoptotic (%),[4],72%
same,Population Fragmented Nuclei (%),[4],19%
same,Population Healthy Nuclei (%),[4],72%
same,Population Hoechst High Intensity Objects (%),[4],2%
same,Population Membrane Permeable-Phenotype (%),[4],19%
same,Population Mitochondria Different-Phenotype (%),[4],15%
same,Population Mitotic Cells (%),[4],27%
same,Population Normal (%),[4],97%
same,Population Pyknosed Nuclei (%),[4],8%
same,Population Tubulin-Different-Phenotype (%),[4],15%
same,Total Cell Count,[4],140
same,Population Apoptotic (%),[5],83%
same,Population Fragmented Nuclei (%),[5],22%
same,Population Healthy Nuclei (%),[5],66%
same,Population Hoechst High Intensity Objects (%),[5],4%
same,Population Membrane Permeable-Phenotype (%),[5],5%
same,Population Mitochondria Different-Phenotype (%),[5],5%
same,Population Mitotic Cells (%),[5],16%
same,Population Normal (%),[5],95%
same,Population Pyknosed Nuclei (%),[5],11%
same,Population Tubulin-Different-Phenotype (%),[5],3%
same,Total Cell Count,[5],285
same,Population Apoptotic (%),[6],92%
same,Population Fragmented Nuclei (%),[6],23%
same,Population Healthy Nuclei (%),[6],67%
same,Population Hoechst High Intensity Objects (%),[6],2%
same,Population Membrane Permeable-Phenotype (%),[6],11%
same,Population Mitochondria Different-Phenotype (%),[6],1%
same,Population Mitotic Cells (%),[6],7%
same,Population Normal (%),[6],97%
same,Population Pyknosed Nuclei (%),[6],9%
same,Population Tubulin-Different-Phenotype (%),[6],5%
same,Total Cell Count,[6],143
same,Population Apoptotic (%),[7],85%
same,Population Fragmented Nuclei (%),[7],25%
same,Population Healthy Nuclei (%),[7],65%
same,Population Hoechst High Intensity Objects (%),[7],2%
same,Population Membrane Permeable-Phenotype (%),[7],7%
same,Population Mitochondria Different-Phenotype (%),[7],4%
same,Population Mitotic Cells (%),[7],14%
same,Population Normal (%),[7],97%
same,Population Pyknosed Nuclei (%),[7],9%
same,Population Tubulin-Different-Phenotype (%),[7],3%
same,Total Cell Count,[7],307
same,Population Apoptotic (%),[8],88%
same,Population Fragmented Nuclei (%),[8],14%
same,Population Healthy Nuclei (%),[8],79%
same,Population Membrane Permeable-Phenotype (%),[8],9%
same,Population Mitochondria Different-Phenotype (%),[8],5%
same,Population Mitotic Cells (%),[8],11%
same,Population Pyknosed Nuclei (%),[8],6%
same,Population Tubulin-Different-Phenotype (%),[8],6%
same,Total Cell Count,[8],149
same,Population Apoptotic (%),[9],78%
same,Population Fragmented Nuclei (%),[9],14%
same,Population Healthy Nuclei (%),[9],74%
same,Population Hoechst High Intensity Objects (%),[9],1%
same,Population Membrane Permeable-Phenotype (%),[9],6%
same,Population Mitochondria Different-Phenotype (%),[9],3%
same,Population Mitotic Cells (%),[9],21%
same,Population Normal (%),[9],98%
same,Population Pyknosed Nuclei (%),[9],11%
same,Population Tubulin-Different-Phenotype (%),[9],3%
same,Total Cell Count,[9],422
same,Population Apoptotic (%),[10],91%
same,Population Fragmented Nuclei (%),[10],26%
same,Population Healthy Nuclei (%),[10],61%
same,Population Hoechst High Intensity Objects (%),[10],4%
same,Population Membrane Permeable-Phenotype (%),[10],12%
same,Population Mitochondria Different-Phenotype (%),[10],5%
same,Population Mitotic Cells (%),[10],8%
same,Population Normal (%),[10],95%
same,Population Pyknosed Nuclei (%),[10],12%
same,Population Tubulin-Different-Phenotype (%),[10],6%
same,Total Cell Count,[10],188
same,Population Apoptotic (%),[11],80%
same,Population Fragmented Nuclei (%),[11],19%
same,Population Healthy Nuclei (%),[11],70%
same,Population Hoechst High Intensity Objects (%),[11],2%
same,Population Membrane Permeable-Phenotype (%),[11],7%
same,Population Mitochondria Different-Phenotype (%),[11],2%
same,Population Mitotic Cells (%),[11],20%
same,Population Normal (%),[11],97%
same,Population Pyknosed Nuclei (%),[11],9%
same,Population Tubulin-Different-Phenotype (%),[11],4%
same,Total Cell Count,[11],419
same,Population Apoptotic (%),[12],94%
same,Population Fragmented Nuclei (%),[12],13%
same,Population Healthy Nuclei (%),[12],78%
same,Population Hoechst High Intensity Objects (%),[12],1%
same,Population Mitochondria Different-Phenotype (%),[12],3%
same,Population Mitotic Cells (%),[12],5%
same,Population Normal (%),[12],98%
same,Population Pyknosed Nuclei (%),[12],7%
same,Population Tubulin-Different-Phenotype (%),[12],6%
same,Total Cell Count,[12],242
